Usually viability stands for a read-out of living cells in per cent, often relative to untreated cells. As usually defined, the inhibition is the relative decrease from the control value, in per cent.

Values without a mark were called inactive. Inconclusive results are not listed. Calls of active or inactive are those of the source.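 The calls were made as follows, unless noted: active = viability increase at or above a cutoff of the median across tested compounds plus 3 SD (cut at about 8.5% in these data, passing the limit was not always enough); inconclusive = some gains above the cutoff, reason not given; inactive = the rest.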

A short description of assay [1]: S. cerevisiae growth inhibition in permissive medium (OD615), pilot counter-assay for S. cerevisiae lifespan shortening project, permissive growth control (AID 705;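 active = growth inhibition above 25% in both replicates, a cutoff set 3 SD above the mean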). The conditions noted are these: OD615, 24 h, at 10 µM, stronger effect = higher value. An outline of the steps: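 System: S. cerevisiae with engineered DeaD lifespan system. Medium: SC raffinose/galactose permissive medium. Doses: single compound dose of 10 µM, 0.25% DMSO final. Schedule: 24 h exposure, 30 °C. Measured by: OD615 turbidity read. Read-out: growth inhibition.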

A short description of assay [2]: S. cerevisiae growth inhibition in restrictive medium, OD615, pilot screen, restrictive growth control, yeast lifespan reduction project (AID 706;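 active = growth inhibition above a set limit, 3 SD over mean compound inhibition, in both replicates, cut at about 43% in these data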;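 also: modified DeaD lifespan yeast strain shifted to restrictive glucose medium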). Conditions: OD615, 48 h, at 10 µM, stronger effect = higher value. An outline of the steps:
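Assay system – genetically modified Saccharomyces cerevisiae, DeaD replicative lifespan assay strain · Medium – CSMM-D glucose medium · Doses – 10 µM compound, 0.25% DMSO · Times – 4 h pre-incubation, 48 h exposure at 30 °C · Signal – optical density at 615 nm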

A short description of assay [3]: doxorubicin toxicity protection in MRP-1 cells – H69AR cells, CellTiter-Glo, duplicate, MRP-1 activator project, pilot screen (AID 807).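 Also: compound pretreatment 18-22 h then 72 h combined with doxorubicin; 0% = doxorubicin alone and 100% = vehicle without doxorubicin.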 Conditions: H69AR viability with doxorubicin, CellTiter-Glo luminescence; at 10 µM; stronger effect = higher value. (In general: Cellular ATP, detected with luciferase, serves as a proxy for viable cell number.)
Assay [4] in a line: viability of HCT116 without oncogenic beta-catenin – human colon tumor cells, pilot screen (AID 823;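 active = cell viability at or below a set limit in both duplicate runs, the limit being the all-compound median minus 4 SD, cut at about 23% in these data, passing the limit was not always enough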;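 also: 0% = wells killed by 20 µM Hyamine and 100% = untreated DMSO cell wells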). The conditions noted are these: HCT116 beta-catenin knockout viability, CellTiter-Glo, 60 h; at 10 µM; stronger effect = lower value.
A short description of assay [5]: viability of PTEN-null HCT116 cells – cell-based, HCT116 clonal line, CellTiter-Glo, pilot screen (AID 824;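 active = viability at or below 27.92% in each of two runs, the all-compound median minus 4 SD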;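 also: 0% = 20 µM Hyamine control and 100% = vehicle cell control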). Conditions: HCT116 PTEN-deleted viability, 60 h, at 10 µM, stronger effect = lower value.
The nature of assay [6]: RAM pathway blockade in budding yeast – dse1pr::URA3 reporter, 5-FOA selection, pilot screen (AID 869;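 active = inhibition over a set limit, the all-compound mean plus 3 SD, in both replicate runs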;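 also: 0% = DMSO wells with no growth and 100% = 10 µM 1-NA-PP1 with full growth; RAM network block rescues cells from 5-FOA so hits raise OD615 growth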). Conditions: S. cerevisiae dse1pr::URA3 5-FOA growth, OD615, 2 d; at 10 µM; stronger effect = higher value; strain carries analog-sensitive mutant Cbk1 kinase.
The nature of assay [7]: RAM signaling pathway blockade in yeast – S. cerevisiae, Pdr1DBD-CYC8 efflux-inhibited sensitized strain, primary screen (AID 1298;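 active = RAM network inhibition above 8.4% in each of two replicates, 3 SD over the compound average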;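 also: 0% = DMSO untreated cells without growth and 100% = 10 µM 1-NA-PP1 full growth; higher means more yeast growth rescued from 5-FOA killing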). The conditions noted are these: S. cerevisiae cbk1-as DSE1-URA3 strain, 5-FOA growth OD615, 2 d; at 50 µM; stronger effect = higher value.

As to `CN1CCc2c(sc(NC(=O)c3ccc(S(=O)(=O)N4CCOCC4)cc3)c2C(N)=O)C1`, the growth inhibition was -5.07% in assay [1] and -4.6% in assay [2]. Moreover, the viability increase in assay [3] was -0.65%. Also, the viability in assay [4] was 111%; in assay [5], 103%. Also, the inhibition in assay [6] was -0.19%. The RAM network inhibition in assay [7] is 7.28%.
For the compound `COc1cccc(N2C(=O)Nc3ccccc3C2(O)C(=O)NCc2ccc3c(c2)OCO3)c1` (stereo not drawn), the growth inhibition in assay [1] is -11.5%; in assay [2], -8.59%. Also, the viability increase in assay [3] is -0.4%. The viability is 95.9% in assay [4] and 99.7% in assay [5]. The inhibition in assay [6] is 0.51%. The RAM network inhibition in assay [7] is 9.22%.
For the compound `Cc1sc2nc(SCC(=O)N3CCCC3)[nH]c(=O)c2c1C`, the figures for the growth inhibition in assay [1] and in assay [2] were -0.89% and -6.9%, respectively. Further, the viability increase in assay [3] was -1.34%. Further, the viability in assay [4] is 104%; in assay [5], 98%. The inhibition in assay [6] is 0.26%. Moreover, the RAM network inhibition in assay [7] is 1.77%.
For the compound `CN(Cc1ccccc1)C(=O)CCC(=O)N(C)Cc1ccccc1`, the growth inhibition in assay [1] was -1.99%; in assay [2], 4.61%. In addition, in assay [3], the viability increase is -0.27%. Besides, the viability in assay [4] is 103%; in assay [5] it was 90.2%. The inhibition in assay [6] was 0.97%. The RAM network inhibition in assay [7] was -0.11%.
Regarding `Cc1ccc(O)c(C2=NOC(O)(C(F)(F)C(F)F)C2)c1` (stereo not drawn), the figures for the growth inhibition in assay [1] and in assay [2] were -0.995% and 9.35%, respectively. Besides, the viability increase in assay [3] is -5.27%. The results for the viability in assay [4] and in assay [5] were 93.4% and 92.9%, respectively. Moreover, in assay [6], the inhibition was 0.72%. Besides, the RAM network inhibition in assay [7] is 5.23%.
For the compound `O=C(CSc1nc2ncccc2[nH]1)NCc1ccccc1`, the growth inhibition was 0.36% in assay [1] and 13.3% in assay [2]. Further, in assay [3], the viability increase was -0.06%. In addition, the viability in assay [4] was 101%; in assay [5], 86.9%. Besides, the inhibition in assay [6] is 3.13%. For the same compound, the RAM network inhibition in assay [7] is 3.93%.
Consider `CCC(=O)N/C(=N/c1nc(C)cc(C)n1)Nc1cccc(OC)c1`, for which the growth inhibition was -5.62% in assay [1] and -19.7% in assay [2]. The viability increase in assay [3] is -4.53%. The viability was 41.1% in assay [4] and 36.4% in assay [5]. For the same compound, the inhibition in assay [6] was 2.23%. Also, the RAM network inhibition in assay [7] is 3.66%.
As to `Cc1cc(C)cc(N(CC(=O)N2CCn3c2nc2ccccc23)S(=O)(=O)c2c(C)noc2C)c1`, the growth inhibition in assay [1] was -5.97%; in assay [2], 11.2%. The viability increase in assay [3] is -4.06%. In addition, the viability in assay [4] was 88.9%; in assay [5], 90.9%. In addition, the inhibition in assay [6] was 1.79%. Further, the RAM network inhibition in assay [7] was 10.1%.
Turning to `COc1ccc(S(=O)(=O)NCC2CCC(C(=O)N3CCC4(CC3)OCCO4)CC2)cc1` (stereo not drawn), the growth inhibition in assay [1] was -5.13%; in assay [2], -3.68%. In addition, the viability increase in assay [3] is -1.38%. In addition, the viability in assay [4] is 94.2%; in assay [5] it was 90.6%. The inhibition in assay [6] is 0.81%. Besides, in assay [7], the RAM network inhibition is 2.29%.
For the compound `COc1cccc(C2c3c(oc4ccccc4c3=O)C(=O)N2CCCN2CCOCC2)c1` (stereo not drawn), the growth inhibition in assay [1] was -10.5%; in assay [2] it was -5.13%. The viability increase in assay [3] is -3.16%. Besides, the viability was 95.1% in assay [4] and 93.1% in assay [5]. The inhibition in assay [6] is 1.13%. Also, the RAM network inhibition in assay [7] was 2.84%.
Consider `Cc1cc(C)n(/N=C/c2c[nH]c3ccccc23)c(=O)c1`, for which the results for the growth inhibition in assay [1] and in assay [2] were -12.3% and -5.84%, respectively. Besides, the viability increase in assay [3] was -3.53%. Moreover, the viability was 100% in assay [4] and 102% in assay [5]. Further, in assay [6], the inhibition is 0.785%. In assay [7], the RAM network inhibition was 2.38%.
Take `CCOC(=O)C1CCN(C(=O)CN(c2ccc(OC)cc2)S(=O)(=O)c2c(C)nn(C)c2C)CC1`: the growth inhibition was -3.58% in assay [1] and -3.18% in assay [2]. In assay [3], the viability increase was -0.02%. The viability in assay [4] is 98.7%; in assay [5] it was 104%. In assay [6], the inhibition is 1.46%. The RAM network inhibition in assay [7] is 2.69%.
Regarding `COc1ccc(N2C(=O)CCC(C(=O)NCc3ccccn3)C2c2ccc(OC)c(OC)c2)cc1` (stereo not drawn), the growth inhibition in assay [1] is -3.9%; in assay [2], 6.09%. Also, in assay [3], the viability increase was -1.53%. Moreover, the viability is 98.3% in assay [4] and 100% in assay [5]. For the same compound, the inhibition in assay [6] was 1.01%. Also, in assay [7], the RAM network inhibition is -0.31%.
Regarding `Cc1ccc(C(=O)CSc2nnc(-c3cccs3)n2C)o1`, the figures for the growth inhibition in assay [1] and in assay [2] were 1.85% and 28.1%, respectively. Further, the viability increase in assay [3] is -3.5%. The viability in assay [4] and in assay [5] was 108% each time. In addition, the inhibition in assay [6] was 0.5%. In addition, in assay [7], the RAM network inhibition is 3.7%.
On to `COc1cccc(N2C(=O)C3CCCN3C2c2ccc(Cl)cc2)c1` (stereo not drawn), for which the growth inhibition is 3.31% in assay [1] and 17.5% in assay [2]. Moreover, in assay [3], the viability increase is -2.51%. For the same compound, the viability is 95.2% in assay [4] and 87% in assay [5]. The inhibition in assay [6] is 1.21%. For the same compound, the RAM network inhibition in assay [7] is 2.53%.
`O=C(Nc1nccs1)C1CCN(S(=O)(=O)c2cccnc2)CC1`: the growth inhibition in assay [1] is -4.93%; in assay [2] it was 3.12%. For the same compound, the viability increase in assay [3] was -0.26%. In addition, the viability in assay [4] is 102%; in assay [5], 101%. Besides, the inhibition in assay [6] was 0.905%. The RAM network inhibition in assay [7] is -0.78%.
Turning to `Cc1cc(C)nc(SCC(=O)c2ccc(O)cc2O)n1`, the growth inhibition was -0.2% in assay [1] and 9.03% in assay [2]. For the same compound, in assay [3], the viability increase was -3.73%. The figures for the viability in assay [4] and in assay [5] were 99.7% and 99.4%, respectively. The inhibition in assay [6] was 1.04%. The RAM network inhibition in assay [7] was -1.2%.
With `CCOC(=O)CSc1nc2nc(C)cc(C)n2n1`, the growth inhibition in assay [1] was 4.15%; in assay [2], 6.3%. In addition, the viability increase in assay [3] was -1.33%. The viability was 101% in assay [4] and 96% in assay [5]. Also, in assay [6], the inhibition was 2.5%. Besides, in assay [7], the RAM network inhibition was 4.98%.
For `COc1ccc(OCCC(=O)OCC(=O)NCc2ccco2)cc1`, the growth inhibition in assay [1] is -11%; in assay [2], 1.25%. The viability increase in assay [3] is -1.75%. For the same compound, the viability in assay [4] and in assay [5] was 92.2% each time. For the same compound, in assay [6], the inhibition is 1.01%. Moreover, the RAM network inhibition in assay [7] is 4.11%.
`CCCC(=O)NCCCc1nc2ccccc2[nH]1`: the growth inhibition in assay [1] is -8.81%; in assay [2], -14.7%. Moreover, the viability increase in assay [3] was 1.33%. In addition, the viability in assay [4] was 108%; in assay [5] it was 100%. Moreover, in assay [6], the inhibition was 1.45%. Besides, the RAM network inhibition in assay [7] is 2.55%.
As for `COc1ccc(NC(=O)c2c(NC(=O)CNCc3ccco3)sc3c2CCC3)c(OC)c1`, the growth inhibition in assay [1] is -3.54%; in assay [2], -19%. Besides, the viability increase in assay [3] is -1.44%. Further, the viability in assay [4] was 88.7%; in assay [5], 79.2%. Also, the inhibition in assay [6] was 1.43%. Besides, the RAM network inhibition in assay [7] is 5.28%.
Turning to `COc1ccccc1-c1nnc(SCC(=O)N2CCOCC2)o1`, the growth inhibition in assay [1] is -12.5%; in assay [2], 0.015%. For the same compound, the viability increase in assay [3] was -3.69%. Further, the values for the viability in assay [4] and in assay [5] were 93.8% and 95.7%, respectively. The inhibition in assay [6] was 1.75%. Also, the RAM network inhibition in assay [7] was 2.61%.
For the compound `CC1Cc2ccccc2N1C(=O)CSC1=NCCS1` (stereo not drawn), the growth inhibition is 7.58% in assay [1] and 50.5% (active) in assay [2]. The viability increase in assay [3] is -6.91%. For the same compound, the results for the viability in assay [4] and in assay [5] were 92.6% and 95.2%, respectively. Moreover, the inhibition in assay [6] was 2.67%. For the same compound, in assay [7], the RAM network inhibition is 6.64%.
On to `CC1=CC(C)(C)N(C(=O)CSc2nccn2C)c2cc(C)ccc21`, for which the growth inhibition in assay [1] was -12.3%; in assay [2] it was -6.42%. The viability increase in assay [3] is -3.04%. Moreover, the results for the viability in assay [4] and in assay [5] were 84.6% and 84%, respectively. Besides, in assay [6], the inhibition was 1.09%. Further, the RAM network inhibition in assay [7] was 0.77%.

Values taken from PubChem BioAssay.
